Measured values from ChEMBL document CHEMBL1148762, “Lysosome and HER3 (ErbB3) selective anticancer agent kahalalide F: semisynthetic modifications and antifungal lead-exploration studies” (J Med Chem, 2007).
Values after ≈ are worked out from the molar mass of the structure shown. Active and inactive are the calls of the source. The rule behind the calls is not given here.

Tests used:
[1] = system: Leishmania donovani; assay: Antiparasitic activity against Leishmania donovani; assay type: functional, organism-based
[2] = system: Cryptococcus neoformans; assay: Antimicrobial activity against Cryptococcus neoformans ATCC 90113; assay type: functional, organism-based
[3] = system: Candida albicans; assay: Antimicrobial activity against Candida albicans ATCC 90028; assay type: functional, organism-based
[4] = system: Aspergillus fumigatus; assay: Antimicrobial activity against Aspergillus fumigatus ATCC 90906; assay type: functional, organism-based
[5] = system: Mycobacterium intracellulare; assay: Antimicrobial activity against Mycobacterium intracellular ATCC 23068; assay type: functional, organism-based
[6] = system: Fusarium proliferatum; assay: Fungistatic activity against Fusarium proliferatum at 30 uM after 72 hrs by microtiter plate assay; assay type: functional, organism-based
Procedure, shortened: (§1)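 Conidia come from 7-day potato dextrose agar cultures, filtered and set photometrically (625 nm) to 3 × 10^5 conidia/mL. They are exposed to compound at 30 µM in 96-well microdilution broth at 24 ± 1 °C under a 12 h photoperiod. After 72 h, 20 µL per well is subcultured on drug-free potato dextrose agar at 28 °C for 3 days. No regrowth is scored fungicidal; regrowth is scored fungistatic.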

[7] = system: Fusarium oxysporum; assay: Fungistatic activity against Fusarium oxysporum at 30 uM after 72 hrs by microtiter plate assay; assay type: functional, organism-based; procedure, shortened: as §1
[8] = system: Fusarium solani; assay: Fungicidal activity against Fusarium solani at 30 uM after 72 hrs by microtiter assay; assay type: functional, organism-based
Procedure, shortened: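 After 72 h of microtiter broth exposure at 30 µM, 20 µL from each well was plated onto compound-free potato dextrose agar and incubated 3 days at 28 °C. No regrowth was scored fungicidal; regrowth was scored fungistatic.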

[9] = system: Mycobacterium tuberculosis; assay: Antibacterial activity against Mycobacterium tuberculosis H37Rv at 16 ug/mL by micro plate alamar blue assay; assay type: functional
Procedure, shortened: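 M. tuberculosis H37Rv ATCC 27294 grown in BACTEC 12B medium; microplate Alamar blue assay (MABA). Primary screen at a single concentration of 16 µg/mL, read as percent inhibition.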

[10] = system: Mycobacterium tuberculosis; assay: Antibacterial activity against Mycobacterium tuberculosis H37Rv by micro plate alamar blue assay; assay type: functional
[11] = system: Fusarium solani; assay: Antimicrobial activity against Fusarium solani at 3 uM after 72 hrs by microtiter assay; assay type: functional
Procedure, shortened: (§2)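 96-well microdilution broth assay with conidia (3 × 10^5 conidia/mL, harvested from 7-day PDA cultures and filtered) against F. oxysporum, F. proliferatum and F. solani at 0.3, 3 and 30 µM. Plates were held at 24 ± 1 °C under a 12 h photoperiod. Growth was read at 620 nm at 24, 48 and 72 h and reported as percent inhibition from mean absorbance with standard error.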

[12] = system: UACC-257; assay: Cytotoxicity against human UACC257 cells; assay type: functional
Procedure, shortened: (§3)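 NCI Developmental Therapeutics Program cell panel. GI50 is the concentration that reduces growth of treated cells to half that of untreated controls. TGI is the concentration that completely halts growth.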

[13] = system: KM12; assay: Cytotoxicity against human KM12 cells; assay type: functional; procedure, shortened: as §3
[14] = system: Fusarium proliferatum; assay: Antimicrobial activity against Fusarium proliferatum at 30 uM after 48 hrs by microtiter assay; assay type: functional; procedure, shortened: as §2
[15] = system: Fusarium proliferatum; assay: Antimicrobial activity against Fusarium proliferatum at 3 uM after 72 hrs by microtiter assay; assay type: functional; procedure, shortened: as §2
[16] = system: PC-3; assay: Cytotoxicity against human PC3 cells; assay type: functional; procedure, shortened: as §3
[17] = system: Fusarium proliferatum; assay: Antimicrobial activity against Fusarium proliferatum at 30 uM after 72 hrs by microtiter assay; assay type: functional; procedure, shortened: as §2
[18] = system: A549; assay: Cytotoxicity against human A549 cells; assay type: functional; procedure, shortened: as §3
[19] = system: Hs-578T; assay: Cytotoxicity against human HS578T cells; assay type: functional; procedure, shortened: as §3
[20] = system: Fusarium solani; assay: Antimicrobial activity against Fusarium solani at 0.3 uM after 72 hrs by microtiter assay; assay type: functional; procedure, shortened: as §2
[21] = system: Fusarium oxysporum; assay: Antimicrobial activity against Fusarium oxysporum at 3 uM after 48 hrs by microtiter assay; assay type: functional; procedure, shortened: as §2
[22] = system: HCC 2998; assay: Cytotoxicity against human HCC2998 cells; assay type: functional; procedure, shortened: as §3
[23] = system: Fusarium solani; assay: Antimicrobial activity against Fusarium solani at 3 uM after 48 hrs by microtiter assay; assay type: functional; procedure, shortened: as §2
[24] = system: Fusarium oxysporum; assay: Antimicrobial activity against Fusarium oxysporum at 30 uM after 48 hrs by microtiter assay; assay type: functional; procedure, shortened: as §2
[25] = system: Fusarium solani; assay: Antimicrobial activity against Fusarium solani at 0.3 uM after 48 hrs by microtiter assay; assay type: functional; procedure, shortened: as §2
[26] = system: HT-29; assay: Cytotoxicity against human HT29 cells; assay type: functional; procedure, shortened: as §3
[27] = system: ACHN; assay: Cytotoxicity against human ACHN cells; assay type: functional; procedure, shortened: as §3
[28] = system: COLO 205; assay: Cytotoxicity against human COLO205 cells; assay type: functional; procedure, shortened: as §3
[29] = system: Fusarium proliferatum; assay: Antimicrobial activity against Fusarium proliferatum at 0.3 uM after 48 hrs by microtiter assay; assay type: functional; procedure, shortened: as §2
[30] = system: HCT-15; assay: Cytotoxicity against human HCT15 cells; assay type: functional; procedure, shortened: as §3
[31] = system: Fusarium oxysporum; assay: Antimicrobial activity against Fusarium oxysporum at 30 uM after 72 hrs by microtiter assay; assay type: functional; procedure, shortened: as §2
[32] = system: RPMI-8226; assay: Cytotoxicity against human RPMI8226 cells; assay type: functional; procedure, shortened: as §3
[33] = system: Fusarium solani; assay: Antimicrobial activity against Fusarium solani at 30 uM after 72 hrs by microtiter assay; assay type: functional; procedure, shortened: as §2
[34] = system: SNB-75; assay: Cytotoxicity against human SNB75 cells; assay type: functional; procedure, shortened: as §3
[35] = system: Fusarium oxysporum; assay: Antimicrobial activity against Fusarium oxysporum at 3 uM after 72 hrs by microtiter assay; assay type: functional; procedure, shortened: as §2
[36] = system: Fusarium oxysporum; assay: Antimicrobial activity against Fusarium oxysporum at 0.3 uM after 48 hrs by microtiter assay; assay type: functional; procedure, shortened: as §2
[37] = system: SK-OV-3; assay: Cytotoxicity against human SK-OV3 cells; assay type: functional; procedure, shortened: as §3
[38] = system: Fusarium proliferatum; assay: Antimicrobial activity against Fusarium proliferatum at 0.3 uM after 72 hrs by microtiter assay; assay type: functional; procedure, shortened: as §2
[39] = system: Fusarium oxysporum; assay: Antimicrobial activity against Fusarium oxysporum at 0.3 uM after 72 hrs by microtiter assay; assay type: functional; procedure, shortened: as §2
[40] = system: DU-145; assay: Cytotoxicity against human DU145 cells; assay type: functional; procedure, shortened: as §3
[41] = system: Fusarium proliferatum; assay: Antimicrobial activity against Fusarium proliferatum at 3 uM after 48 hrs by microtiter assay; assay type: functional; procedure, shortened: as §2
[42] = system: Fusarium solani; assay: Antimicrobial activity against Fusarium solani at 30 uM after 48 hrs by microtiter assay; assay type: functional; procedure, shortened: as §2
[43] = system: NCI-H322M; assay: Cytotoxicity against human NCI-H322M cells; assay type: functional; procedure, shortened: as §3

C/C=C1\NC(=O)[C@H](Cc2ccccc2)NC(=O)[C@@H](C(C)C)NC(=O)[C@@H]([C@@H](C)CC)NC(=O)[C@H](NC(=O)[C@H](NC(=O)[C@H](CCCNCCCCCC)NC(=O)[C@H]2CCCN2C(=O)[C@H](NC(=O)[C@@H](NC(=O)[C@@H](NC(=O)[C@H](NC(=O)CCCC(C)C)C(C)C)[C@@H](C)O)C(C)C)C(C)C)[C@@H](C)CC)[C@@H](C)OC(=O)[C@H](C(C)C)NC1=O
IC50 [1]: 17 µg/mL (≈ 10.9 µM)
IC50 [2]: 1930 nM
IC50 [3]: 5690 nM
IC50 [4]: 3120 nM
IC50 [5]: > 20000 nM

C/C=C1\NC(=O)[C@H](Cc2ccccc2)NC(=O)[C@@H](C(C)C)NC(=O)[C@@H]([C@@H](C)CC)NC(=O)[C@H](NC(=O)[C@H](NC(=O)[C@H](CCCNCc2ccc(F)cc2)NC(=O)[C@H]2CCCN2C(=O)[C@@H](NC(=O)[C@H](NC(=O)[C@H](NC(=O)[C@@H](NC(=O)CCCC(C)C)C(C)C)[C@H](C)O)C(C)C)C(C)C)[C@@H](C)CC)[C@@H](C)OC(=O)[C@H](C(C)C)NC1=O
Activity [6]: Active
Activity [7]: Active
Activity [8]: Active

CO[C@H]1/C=C/O[C@@]2(C)Oc3c(C)c(O)c4c(O)c(c(/C=N/N5CCN(C)CC5)c(O)c4c3C2=O)NC(=O)/C(C)=C\C=C\[C@H](C)[C@H](O)[C@@H](C)[C@@H](O)[C@@H](C)[C@H](OC(C)=O)[C@@H]1C [RIFAMPIN]
inhibition at 16 µg/mL [9]: 93%
MIC [10]: 0.08 µg/mL (≈ 0.0972 µM)

C/C=C1\NC(=O)[C@H](Cc2ccccc2)NC(=O)[C@@H](C(C)C)NC(=O)[C@@H]([C@@H](C)CC)NC(=O)[C@H](NC(=O)[C@H](NC(=O)[C@H](CCCNCCCCCC)NC(=O)[C@H]2CCCN2C(=O)[C@@H](NC(=O)[C@H](NC(=O)[C@H](NC(=O)[C@@H](NC(=O)CCCC(C)C)C(C)C)[C@H](C)O)C(C)C)C(C)C)[C@@H](C)CC)[C@@H](C)OC(=O)[C@H](C(C)C)NC1=O
Activity [6]: Active
Activity [7]: Active
Activity [8]: Active

C/C=C1\NC(=O)[C@H](Cc2ccccc2)NC(=O)[C@@H](C(C)C)NC(=O)[C@@H]([C@@H](C)CC)NC(=O)[C@H](NC(=O)[C@H](NC(=O)[C@H](CCCN(CCCCCC)CCCCCC)NC(=O)[C@H]2CCCN2C(=O)[C@H](NC(=O)[C@@H](NC(=O)[C@@H](NC(=O)[C@H](NC(=O)CCCC(C)C)C(C)C)[C@@H](C)O)C(C)C)C(C)C)[C@@H](C)CC)[C@@H](C)OC(=O)[C@H](C(C)C)NC1=O
MFC [2]: > 20 µM
MIC [2]: > 20 µM
MFC [3]: > 20 µM
MIC [3]: > 20 µM
MFC [4]: > 20 µM
MIC [4]: > 20 µM
inhibition at 16 µg/mL [9]: 91%
MBC [5]: > 20 µM
MIC [5]: > 20 µM
MIC [10]: 9.4 µg/mL (≈ 5.71 µM)

C/C=C1\NC(=O)[C@H](Cc2ccccc2)NC(=O)[C@@H](C(C)C)NC(=O)[C@@H]([C@@H](C)CC)NC(=O)[C@H](NC(=O)[C@H](NC(=O)[C@H](CCCNCc2cccs2)NC(=O)[C@H]2CCCN2C(=O)[C@H](NC(=O)[C@@H](NC(=O)[C@@H](NC(=O)[C@H](NC(=O)CCCC(C)C)C(C)C)[C@@H](C)O)C(C)C)C(C)C)[C@@H](C)CC)[C@@H](C)OC(=O)[C@H](C(C)C)NC1=O
IC50 [1]: 17 µg/mL (≈ 10.8 µM)
IC50 [2]: 1910 nM
IC50 [3]: 3810 nM
IC50 [4]: 3220 nM
IC50 [5]: 12000 nM

C/C=C1\NC(=O)[C@H](Cc2ccccc2)NC(=O)[C@@H](C(C)C)NC(=O)[C@@H]([C@@H](C)CC)NC(=O)[C@H](NC(=O)[C@H](NC(=O)[C@H](CCCNCc2ccncc2)NC(=O)[C@H]2CCCN2C(=O)[C@H](NC(=O)[C@@H](NC(=O)[C@@H](NC(=O)[C@H](NC(=O)CCCC(C)C)C(C)C)[C@@H](C)O)C(C)C)C(C)C)[C@@H](C)CC)[C@@H](C)OC(=O)[C@H](C(C)C)NC1=O
inhibition at 3 µM [11]: 0%
GI50 [12]: 1310 nM
TGI [12]: 2430 nM
MFC [2]: 5 µM (≈ 7.85 µg/mL)
MIC [2]: 5 µM (≈ 7.85 µg/mL)
MFC [3]: > 20 µM
MIC [3]: > 20 µM
MFC [4]: 20 µM (≈ 31.4 µg/mL)
MIC [4]: 10 µM (≈ 15.7 µg/mL)
GI50 [13]: 152 nM
inhibition at 30 µM [14]: 99.1%
inhibition at 3 µM [15]: 0%
GI50 [16]: 267 nM
TGI [16]: 973 nM
inhibition at 30 µM [17]: 95.3%
GI50 [18]: 189 nM
TGI [18]: 425 nM
GI50 [19]: 162 nM
TGI [19]: 444 nM
inhibition at 0.3 µM [20]: 0%
inhibition at 3 µM [21]: 0%
GI50 [22]: 236 nM
TGI [22]: 732 nM
inhibition at 3 µM [23]: 0%
inhibition at 30 µM [24]: 98.2%
inhibition at 0.3 µM [25]: 0%
GI50 [26]: 279 nM
GI50 [27]: 1280 nM
TGI [27]: 2320 nM
GI50 [28]: 618 nM
inhibition at 0.3 µM [29]: 0%
inhibition at 16 µg/mL [9]: 24%
GI50 [30]: 492 nM
TGI [30]: 1560 nM
inhibition at 30 µM [31]: 91.2%
GI50 [32]: 638 nM
TGI [32]: 1890 nM
inhibition at 30 µM [33]: 97.5%
GI50 [34]: 1290 nM
TGI [34]: 2610 nM
inhibition at 3 µM [35]: 0%
inhibition at 0.3 µM [36]: 0%
MBC [5]: > 20 µM
MIC [5]: > 20 µM
GI50 [37]: 374 nM
TGI [37]: 1360 nM
inhibition at 0.3 µM [38]: 0%
inhibition at 0.3 µM [39]: 0%
GI50 [40]: 124 nM
TGI [40]: 266 nM
inhibition at 3 µM [41]: 0%
inhibition at 30 µM [42]: 99.2%
GI50 [43]: 131 nM
TGI [43]: 238 nM
